{"data": "Measurements gathered from unrelated publications", "effect on": "enzyme activity", "RET": "Proto-oncogene tyrosine-protein kinase receptor Ret (RET, Homo sapiens, UniProt P07949)", "note": "Protocols differ between the studies behind these lines."}
{"SMILES": "COc1ccc(-c2cn3cc(C(=O)N4CC(O)C4)nc3c(=O)n2C)c(F)c1", "target": "RET", "test": "inhibitor, radiometric", "conditions": "10 µM", "remaining activity [%]": 111}
{"SMILES": "CCCOc1ccc(OC)c(F)c1C(=O)c1ccc(C(=O)N[C@@H]2CNC[C@H]2NC(=O)c2ccc3[nH]ncc3c2)cc1", "target": "RET", "test": "inhibitor", "conditions": "0.1 µM", "remaining activity [%]": 98}
{"SMILES": "O=C(Nc1cnn(-c2csc(C(=O)NC3COC3)c2)c1)Nc1ccccc1Cl", "target": "RET", "test": "inhibitor", "conditions": "5 µM", "remaining activity [%]": 97.8}
{"SMILES": "CCN(CC)CCNC(=O)c1c(C)[nH]c(/C=C2\\C(=O)Nc3ccc(F)cc32)c1C", "target": "RET", "test": "inhibitor", "conditions": "1 µM", "remaining activity [%]": 0}
{"SMILES": "COc1cc(NC(=O)Nc2cccc(Br)c2)cc2sc(NC(=O)c3ccccc3)nc12", "target": "RET", "test": "inhibitor, radiometric", "conditions": "0.1 µM", "remaining activity [%]": 153}
{"SMILES": "CC(C)(C)c1nc2c(s1)c1nc(N)ncc1c1ccc(NS(=O)(=O)c3c(F)cccc3F)c(F)c12", "target": "RET", "test": "inhibitor, radiometric", "conditions": "1 µM", "remaining activity [%]": 69}
{"SMILES": "Cc1cnc(NC2CCOCC2)nc1-n1cnc(C(=O)NC(CN)c2cc(F)cc(Cl)c2)c1 (stereo not shown)", "target": "Proto-oncogene tyrosine-protein kinase receptor Ret (RET, Homo sapiens, UniProt P07949, V804M)", "test": "inhibitor, radiometric", "conditions": "1 µM", "remaining activity [%]": 100}
{"SMILES": "CCOc1ccc(NC(=O)Nc2cc(OC)c3nc(NC(=O)c4ccccc4)sc3c2)cc1", "target": "RET", "test": "inhibitor, radiometric", "conditions": "0.1 µM", "remaining activity [%]": 115}
{"SMILES": "Cc1[nH]c(/C=C2\\C(=O)Nc3ccc(F)cc32)c(C)c1C(=O)N[C@H]1CCN(C(=O)N(C)C)C1", "target": "RET", "test": "inhibitor", "conditions": "0.1 µM", "remaining activity [%]": 62}
{"SMILES": "Cc1ccc(C(=O)Nc2ccc(CN3CCN(C)CC3)c(C(F)(F)F)c2)cc1C#Cc1cnc2cccnn12", "target": "Proto-oncogene tyrosine-protein kinase receptor Ret (RET, Homo sapiens, UniProt P07949, M918T)", "conditions": "23.5 nM", "remaining activity [%]": 1.4}
{"SMILES": "COC(=O)c1cccc(NC(=O)Nc2cc(C)c3nc(NC(=O)c4ccccc4)sc3c2)c1", "target": "RET", "test": "inhibitor, radiometric", "conditions": "0.1 µM", "remaining activity [%]": 109}
{"SMILES": "COc1cc(Cl)c(C(=O)N[C@@H](CN[C@H]2CC[C@@H](N)CC2)Cc2ccc(C#N)cc2)cc1-c1ccc(CN[C@H](C)c2ccc(C)cc2)o1", "target": "RET", "test": "inhibitor", "conditions": "1 µM", "remaining activity [%]": 110}
{"SMILES": "CC(C)(O)[C@H]1CC[C@H](Nc2ccc3ncc(-c4cccc(C(F)(F)F)c4)n3n2)CC1", "target": "RET", "test": "inhibitor", "conditions": "1 µM", "remaining activity [%]": 86.9}
